An excerpt weighted towards active compounds, which were near 3.3% of everything screened.
Myeloid diff 2: compounds promoting myeloid differentiation; ER-HoxA9 myeloid progenitors, lysozyme-GFP differentiation, flow cytometry; calls only at 10 µM; 360,000 compounds, 1% hits; AID 624256;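 active = normalized GFP-positive differentiation at or above the plate's own cutoff, the solvent-only control mean plus 3 SD; inconclusive = no clear call, values can overlap the other calls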;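 note: cells exposed to compound for four days before flow analysis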
Exocytosis inh: blocks lytic granule exocytosis; 360,000 compounds, 0.66% hits; TALL-104 LAMP-1 surface exposure, flow cytometry; cells stimulated with thapsigargin and PMA; inhibition, % at 10 µM;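 active = inhibition above about 55%, limit read from the data; inconclusive = no clear call, values can overlap the other calls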
ATG4B inhibitor: ATG4B (human) cysteine protease inhibition. Q9Y4P1. ATG4B cleavage of LC3-PLA2, NBD-HPC fluorescence, 1 h. inhibition, % at 8.33 µM. 340,000 compounds, 0.51% hits. AID 504462; in the data active = inhibition above about 40%
Arrestin-AP2 inh: blocks beta-arrestin peptide binding to AP2 adaptin. 340,000 compounds, 0.31% hits. FITC-arrestin peptide / GST-AP2 beads, flow cytometry; AP2 beta2 appendage carries R879A mutation. inhibition, % at 10 µM. AID 504490;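 active = inhibition above a set limit, near 3 SD of compounds lacking own fluorescence, cut at about 54% in these data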;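 note: plate controls were DMSO wells for no effect and 5 µM unlabelled arrestin peptide for full effect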
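System: GST-AP2 R879A bound to glutathione beads, E. coli-expressed. Also added: 50 nM FITC-arrestin peptide. Schedule: compound with beads 12 min RT, then probe 1 h RT. Signal: bead flow cytometry, FITC channel. Read-out basis: percent response.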
CendR NRP1 mod: alters CendR peptide binding to human NRP-1; FAM-RPARPAR peptide binding to NRP-1, fluorescence polarization; inhibition, % at 25 µM; 360,000 compounds, 0.85% hits;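 active = inhibition or corrected inhibition above about 18%, plus a signal ratio from 0.5 to 1.5, limit read from the data, passing the limit was not always enough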
Target sequence (O14786 whole entry, looked up): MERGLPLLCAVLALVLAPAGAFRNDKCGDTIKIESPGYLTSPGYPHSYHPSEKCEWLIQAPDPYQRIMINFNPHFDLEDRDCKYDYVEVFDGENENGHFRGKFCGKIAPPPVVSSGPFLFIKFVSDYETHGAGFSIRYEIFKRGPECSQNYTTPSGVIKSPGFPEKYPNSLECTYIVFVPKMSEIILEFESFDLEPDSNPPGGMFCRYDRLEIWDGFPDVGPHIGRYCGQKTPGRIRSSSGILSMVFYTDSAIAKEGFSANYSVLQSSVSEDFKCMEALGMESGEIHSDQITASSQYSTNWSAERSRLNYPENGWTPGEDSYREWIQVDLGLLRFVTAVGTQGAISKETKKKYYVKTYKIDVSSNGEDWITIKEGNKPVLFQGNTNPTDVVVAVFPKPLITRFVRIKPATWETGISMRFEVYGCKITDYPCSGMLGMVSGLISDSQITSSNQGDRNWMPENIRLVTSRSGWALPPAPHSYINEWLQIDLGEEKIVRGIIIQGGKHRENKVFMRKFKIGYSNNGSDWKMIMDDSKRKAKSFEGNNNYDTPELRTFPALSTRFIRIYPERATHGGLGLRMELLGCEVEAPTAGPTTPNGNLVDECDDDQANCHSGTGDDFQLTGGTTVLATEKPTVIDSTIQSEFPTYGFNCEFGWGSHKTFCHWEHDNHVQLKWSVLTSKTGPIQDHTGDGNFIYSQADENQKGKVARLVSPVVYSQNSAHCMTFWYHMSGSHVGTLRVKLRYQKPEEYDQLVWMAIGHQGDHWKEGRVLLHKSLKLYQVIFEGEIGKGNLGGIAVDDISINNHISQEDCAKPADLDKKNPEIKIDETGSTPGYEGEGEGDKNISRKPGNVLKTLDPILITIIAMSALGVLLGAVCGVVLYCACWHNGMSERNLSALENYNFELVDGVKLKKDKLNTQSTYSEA
ABCB6 inh MLPCN: inhibitors of human ABC transporter ABCB6. 360,000 compounds, 0.19% hits. Q9NP58. AID 602162. fluorescence ratio to DMSO, % at 10 µM. K562-ABCB6 porphyrin accumulation, flow cytometry, 1 h; hits give low values;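 active = fluorescence ratio to DMSO below 75%, the collection mean minus 3 SD; inconclusive = too few cells collected in the well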;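 note: signal is porphyrin accumulated inside mitochondria; 100% equals median channel fluorescence of DMSO control wells; lower ratio means ABCB6 inhibition with less porphyrin fluorescence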
Numbers without * were called inactive; i = inactive; u = inconclusive; x = no result shown; + = active, no number; ! = not confirmed by another sample.

SMILES | Myeloid diff 2 | Exocytosis inh | ATG4B inhibitor | Arrestin-AP2 inh | CendR NRP1 mod | ABCB6 inh MLPCN
CCCOc1cccc(C2C(C(=O)c3ccco3)=C(O)C(=O)N2c2nnc(C)s2)c1 (stereo unspecified) | x | -14 | -5 | -1 | -5 | 99
CC(=O)Oc1oc(-c2ccccc2)nc1C=Nc1ccc(N(C)C)cc1 | i | 94* | -6 | 24 | 0 | 98
Cc1cccc(C(=O)NNC2=C(C(=O)C(F)(F)F)CCC2)c1O | i | 17 | 20 | 2 | 58* | 103
Cc1cccc2cc3c(nc12)SC(=NCC1CCCO1)N(Cc1ccco1)C3 (stereo unspecified) | i | 4 | 31 | 23 | -10 | 101
Cc1ccc(C(=O)Nc2ccc(CN3CCS(=O)(=O)CC3)cc2)cc1C | i | -2 | -12 | 17 | 8 | 97
CCOC(=O)c1c(=O)n(O)c2ccc(OC)cc2[n+]1[O-] | i | -3 | -13 | 0 | 25* | 94
COC(=O)C1=C(CS(=O)(=O)c2ccc(OC)c(OC)c2)NC(=O)NC1c1ccc(O)c(OC)c1 (stereo unspecified) | i | -4 | -5 | -8 | 5 | 97
CCOc1cc(NC(=S)NCC2CCCO2)c(OCC)cc1NC(=O)c1ccccc1C (stereo unspecified) | + | 5 | -1 | 6 | 5 | 99
Cc1cc(C)nc(S/C=C/C(=O)c2ccccc2F)n1 | u | 62* | 6 | -1 | -11 | 100
Cc1ccn(C(=O)c2cc3c(C)nn(-c4ccccc4)c3s2)n1 | i | 1 | -3 | 31 | 28* | 104
CCN(CC)C(=O)CSc1nc(-c2ccccc2)ccc1C#N | i | 21 | -3 | 43 | -1 | 98
COc1ccc([N+](=O)[O-])cc1NC(=O)Cn1ccsc1=N | i | -8 | -2 | -2 | 21 | 99
CC(=O)NCCNc1nc(NC(C)C)nc2ccsc12 | i | -1 | x | x | 26* | 93
CN(C)c1ccc(C=Cc2cnccn2)cc1 | i | 3 | -5 | 12 | -65 | 97
O=C(CNC(=O)c1cccs1)N=Nc1c(O)[nH]c2ccc([N+](=O)[O-])cc12 | i | 4 | 1 | 0 | 30* | 104
COc1cccc(NC(=O)COc2ccccc2C(N)=O)c1 | i | -3 | 1 | 0 | 32* | 95
COc1ccc(/C=C/C(=O)c2ccc(O)cc2)cc1CN1CCOCC1 | + | 0 | -11 | -3 | -8 | 100
C/C(=N/NC(N)=S)c1cc2ccc(O)cc2oc1=O | + | 2 | -8 | -10 | -84 | 109
O=C(CNC(=O)c1ccc2c(c1)OCO2)N/N=C(Br)/C=C/c1ccccc1 | + | 3 | -2 | -16 | 0 | 100
CN(C)CCC(=O)N1C/C(=C/c2ccccc2)C(=O)/C(=C\c2ccccc2)C1 | u | 68* | 17 | -3 | 6 | 99
Cc1cccc(NC(=S)N(CCN(C)C)C(C)c2ccccn2)c1 (stereo unspecified) | + | 1 | -8 | 8 | 2 | 93
CCOc1cnn(Cc2ccccc2)c(=O)c1SCc1ccccc1 | i | 1 | -4 | 7 | 28* | 98
CCN(CC)c1nc(-c2ccc(C(=O)NN)cc2)nc(-c2ccc(C(=O)NN)cc2)n1 | i | -10 | -1 | -4 | 9 | 96
NC1=NC(=Nc2cccc(S(=O)(=O)N3CCOCC3)c2)c2ccccc21 | i | -4 | -2 | -4 | 0 | 98
COc1cccc(/C=N/NC(=O)c2c(-c3ccccc3)noc2C)c1OC | i | 1 | 1 | -1 | 17 | 103
SMILES | Myeloid diff 2 | Exocytosis inh | ATG4B inhibitor | Arrestin-AP2 inh | CendR NRP1 mod | ABCB6 inh MLPCN
O=C(O)Cn1c(SCCOc2ccccc2)nc2ccccc21 | i | -1 | 0 | 8 | -16 | 100
COc1ccc(N2CC(C(=O)O)CC2=O)cc1 (stereo unspecified) | i | -4 | -11 | -8 | 3 | 105
O=C(c1ccccc1F)N1N=C(C(F)(F)F)CC1(O)c1ccccc1 (stereo unspecified) | i | 4 | x | x | 8 | 82
CC(=O)NC(CC(=O)Nc1cccc(S(=O)(=O)N2CCOCC2)c1)c1ccccc1 (stereo unspecified) | i | 2 | -11 | -5 | 24* | 101
C=CCn1c(SCC(=O)Nc2c(C)n(C)n(-c3ccccc3)c2=O)nnc1-c1ccncc1 | i | 54 | x | x | -3 | 97
COCCCn1c(=O)c2sccc2n2c(CCCC(=O)NCc3ccc(OC)cc3)nnc12 | i | 2 | 2 | 28 | 3 | 98
CCOC(=O)N1CCN(C(=O)c2ccc(Cn3c(=S)[nH]c4cc5c(cc4c3=O)OCO5)cc2)CC1 | i | 2 | -3 | 11 | -1 | 101
Cc1cccc(C)c1NC(=O)C1(C)CCC(=O)N1C1CCN(Cc2ccccc2)CC1 (stereo unspecified) | i | -1 | x | x | 21* | 96
O=[N+]([O-])c1ccccc1-c1ccc(C(=S)N2CCCC2)o1 | + | 3 | 1 | 45 | 13 | 109
COC(=O)c1ccc(C2c3[nH]c4ccccc4c3C[C@H]3C(=O)N(C)CC(=O)N23)cc1 (stereo partly specified) | i | 17 | -18 | -23 | 7 | 93
CC(CCNC(=O)c1ccccc1)(CCNC(=O)c1ccccc1)[N+](=O)[O-] | i | 7 | 4 | 30 | -2 | 90
Cc1cccc(CNC(=O)C2CCC(=O)N(C3CCCC3)C2)c1 (stereo unspecified) | i | 1 | 0 | 17 | 20 | 97
CC(=O)c1ccc2c(c1)C1C=CCC1C(C(=O)O)N2 (stereo unspecified) | i | -2 | 27 | 23 | 29 | 98
CCCn1c(N)c(N(CCOC)C(=O)COC(=O)COc2c(C)cc(C)cc2C)c(=O)[nH]c1=O | i | 0 | x | x | -10 | 101
CCN1CCN(CCNC(=O)CCc2c(C)c3c(C)nn(-c4ccccc4)c3n(C)c2=O)CC1 | i | 9 | -6 | 27 | 14 | 93
Cc1ccc(-c2nnc(SCC(=O)N/N=C/c3ccc(C)s3)n2-c2ccc(C)cc2)cc1 | i | 19 | 5 | -1 | -3 | 88
CC(=O)Nc1sc(C)c(C)c1C(=O)OCC(=O)N(C)C1CCS(=O)(=O)C1 (stereo unspecified) | i | -7 | 0 | 4 | -10 | 100
COC(=O)N/N=C/c1ccc([N+](=O)[O-])s1 | + | 5 | -7 | 13 | 1 | 109
CCOC(=O)N1CCN(C(=O)c2ccc3c(=O)n(Cc4ccccc4OC)c(=S)[nH]c3c2)CC1 | i | -2 | -2 | 3 | 2 | 87
CCOc1ccc(C(Nc2cccnc2)c2cc(Cl)c3cccnc3c2O)cc1 (stereo unspecified) | + | 0 | 3 | 9 | -7 | 101
Cn1c2ccccc2c(=O)c2ccc(NCCc3cccs3)cc21 | + | 2 | 6 | 6 | 49 | 200
CCOC(=O)N1CCN(S(=O)(=O)N2CCCC(C(=O)NCc3cccc(OC)c3)C2)CC1 (stereo unspecified) | + | -2 | -1 | 6 | 3 | 91
O=C(c1ccc(Cn2c(=O)[nH]c3ccccc3c2=O)cc1)N1CCN(c2ccccn2)CC1 | i | -4 | 4 | 2 | 8 | 97

Bioassay records from PubChem BioAssay.
